Assay outcomes from PubChem BioAssay.
Sampled rows, rich in hits. Any-hit rate of the full collection: about 2.8%.
DENV2 CPE rescue: inhibitors of DENV2 cytopathic effect, primary screen, cell-based, plate reader, single concentration. DENV2-infected cells, cytopathic effect rescue. CPE inhibition, % at 9.99 µM. AID 651640, 2012. 350,000 tested, 1.7% active; in the data active = CPE inhibition above about 20%, passing the limit was not always enough; inconclusive = no clear call, values can overlap the other calls; tested in BHK-21 cells;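 also: 0% = median of neutral control wells and 100% = median of positive control wells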
SIRT5 inh: SIRT5 desuccinylase inhibitors, primary screen, biochemical, fluorescence imaging, single point, set 5. NAD-dependent protein deacylase sirtuin-5, mitochondrial (Homo sapiens), Q9NXA8. Purified SirT5, succinyl-peptide AMC, trypsin-coupled fluorescence. inhibition, % at 15 µM. 330,000 tested, 1.1% active; in the data active = inhibition above about 15%; inconclusive = no clear call, values can overlap the other calls
Target sequence (Q9NXA8 whole entry, looked up): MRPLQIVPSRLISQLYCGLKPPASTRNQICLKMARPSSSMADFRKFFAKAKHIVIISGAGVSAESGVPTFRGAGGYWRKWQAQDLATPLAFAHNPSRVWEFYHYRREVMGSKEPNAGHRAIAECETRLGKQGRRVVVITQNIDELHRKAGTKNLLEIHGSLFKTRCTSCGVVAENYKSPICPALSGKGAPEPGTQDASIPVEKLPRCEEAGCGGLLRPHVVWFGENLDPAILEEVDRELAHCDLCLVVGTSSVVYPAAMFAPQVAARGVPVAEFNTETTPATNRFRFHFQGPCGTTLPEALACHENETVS
E-selectin induc: E-selectin induction in HUVECs, primary screen, imaging, HUVEC, immunofluorescence imaging, single point. normalized: neutral wells 0, TNF-alpha wells 100. activation, % at 7.58 µM. 260,000 tested, 0.37% active;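 active = mean E-selectin-positive cell signal at least 10% of the positive control, reached in at least 60% of replicates, without over 20% cell loss; inconclusive = no rule given, readout overlaps actives, possibly toxicity-flagged; inactive = the rest, including those meeting only one limit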
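Test system – human umbilical vein endothelial cells (HUVEC), E-selectin induction · Input – 3,000 HUVEC seeded per well · Buffer or medium – EGM-2, gelatin · Compound dosing – single-point compound dose · Detection – immunofluorescence imaging · Measure – percent E-selectin-positive cells · Controls – TNF-alpha high, DMSO low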
* = called active by the depositor; ? = inconclusive; . = not tested or not shown; ! = not active in a repeat.

SMILES | DENV2 CPE rescue | SIRT5 inh | E-selectin induc
O=C1CC(c2ccccc2)Oc2cc(O)cc(O)c21 (stereo unspecified) | 69.9* | 1.4 | .
Cc1cc(C)c(OCCCNCc2ccccc2)c(Br)c1 | -2.1 | 0.8 | .
COc1ccc(CCNC(=O)[C@@]2(Cc3ccccc3I)c3ccccc3C(=O)N(Cc3ccccc3OC)[C@H]2c2ccc(CO)cc2)cc1 | -3.9 | 6.2 | .
CS(=O)(=O)N1CCCCN2[C@H](CO)[C@H](c3ccc(C4=CCCC4)cc3)[C@@H]2C1 | 29.4* | 5.8 | -0.2
C[C@@H]1CN([C@H](C)CO)C(=O)c2cc(C3=CCCCC3)cnc2O[C@H]1CN(C)Cc1cccnc1 | -6.5 | 0.6 | -2.2
CN(C)C(=O)[C@@H]1[C@@H](CO)[C@@H]2Cn3c(ccc(C4=CCCC4)c3=O)[C@H]1N2CCC(F)(F)F | -15.4 | -18.3 | 0.0
O=C(C[C@H]1C[C@@H]2c3cc(NC(=O)NC4CCCC4)ccc3O[C@@H]2[C@H](CO)O1)NCc1ccccc1 | -10.1 | 1.0 | 0.0
O=C(C[C@@H]1CC[C@@H](NC(=O)Cc2ccccn2)[C@H](CO)O1)NCCCN1CCOCC1 | -2.1 | 0.9 | 0.8
O=C(C[C@@H]1C=C[C@H](NS(=O)(=O)c2ccccc2)[C@H](CO)O1)N1CCc2ccccc2C1 | 7.0 | 7.9 | 0.6
C[C@@H]1CN([C@@H](C)CO)S(=O)(=O)c2ccc(/C=C/c3ccccc3)cc2O[C@H]1CN(C)C(=O)NC1CCCCC1 | 3.4 | 22.4* | .
Cc1noc(C)c1NC(=O)Nc1ccc2c(c1)C(=O)N([C@@H](C)CO)C[C@H](C)[C@H](CN(C)C(=O)Nc1ccc3c(c1)OCO3)O2 | 8.3 | 2.3 | -0.2
CC(=O)N1[C@H](CNC(=O)CN2CCOCC2)[C@@H](c2ccccc2)[C@@H]1CO | ? | . | 0.0
Cc1cccc(NS(=O)(=O)c2ccc(C(=O)NCC3CCCO3)cc2)c1C (stereo unspecified) | -9.7 | -6.0 | -0.2
O=C(C1CCCC1)N1C[C@@H]2[C@H](c3ccccc31)[C@H](CO)N2C(=O)Cc1ccccn1 | -0.3 | -0.1 | 0.3
O=C(CSCc1ccccc1)Nc1ccccc1C(=O)Nc1ccc(C(=O)O)cc1 | 31.9* | 7.0 | 1.1
O=C(c1cccc(NC2=NC3CS(=O)(=O)CC3S2)c1)N1CCN(c2ncccn2)CC1 (stereo unspecified) | 5.1 | 0.3 | -0.4
CCN(c1ccccc1)S(=O)(=O)c1nnc(NC(=O)C(C)(C)C)s1 | ? | 29.7* | -0.1
O=C(C[C@@H]1CC[C@H]2[C@@H](COC[C@H](O)CN2C(=O)Nc2ccc(F)cc2)O1)NC1Cc2ccccc2C1 | 24.5* | 5.0 | -0.1
COc1ccc(C#Cc2ccc3c(c2)[C@]2(C(=O)N3)[C@H](C(=O)N3CCc4cc(OC)c(OC)cc4C3)[C@H]3C(=O)O[C@H](c4ccccc4)[C@H](c4ccccc4)N3[C@@H]2c2ccc(OCCO)cc2)cc1 | 2.2 | -3.6 | .
Oc1cccc(NC(=S)Nc2ccccc2)c1 | 4.2 | -5.4 | 0.4
C[C@H]1CN([C@@H](C)CO)C(=O)c2cc(NC(=O)c3ccncc3)ccc2O[C@@H]1CN(C)C(=O)NC1CCCCC1 | 4.8 | 0.0 | .
O=C(Cc1ccccn1)NCC[C@@H]1CC[C@@H](NS(=O)(=O)c2ccc(Cl)cc2)[C@H](CO)O1 | 13.5 | 3.0 | 0.5
CCCN1[C@@H]2c3ccc(C4=CCCC4)c(=O)n3C[C@@H]2[C@@H](CO)[C@@H]1C(=O)NCC | -6.2 | 17.7* | -1.0
CCCN1CCC(=O)N([C@H](CSc2ccc(OC)cc2)c2ccccc2)CC1 | 0.6 | 21.1* | .
C[C@H]1CN([C@@H](C)CO)C(=O)c2ccccc2-c2ccccc2CO[C@@H]1CN(C)Cc1ccc(F)cc1 | -1.3 | 5.8 | -0.3
SMILES | DENV2 CPE rescue | SIRT5 inh | E-selectin induc
Cc1nn(C)cc1NC(=O)C[C@@H]1CC[C@H]2[C@@H](COc3ccc(NC(=O)C4CCC4)cc3C(=O)N2C)O1 | . | . | 0.0
CCCN1[C@H](C(=O)OC)[C@@H](CO)[C@@H]2Cn3c(ccc(C4=CCCC4)c3=O)[C@@H]21 | 84.0* | -1.1 | -0.2
O=C(NCC[C@@H]1CC[C@@H](NC(=O)C2CC2)[C@@H](CO)O1)c1ccc(F)cc1 | -2.4 | -1.4 | -0.3
Cc1cc(O)c(C(C)C)cc1NC(=S)Nc1cc(C(C)C)c(O)cc1C | 74.0* | -5.5 | .
CN(C)C(=O)c1cccc(-c2ccc([C@H]3[C@@H](CO)N4C(=O)CN(C(=O)C5CCCCC5)C[C@@H]34)cc2)c1 | 13.0 | -6.7 | -0.2
CN(C)c1ccc(C=NNc2ccccn2)c(Cl)c1 | -1.7 | 16.6* | 1.1
c1ccc(-c2ccc3[nH]ccc3c2)cc1 | 87.5* | -0.3 | 0.1
O=C(Cc1ccccc1)N1C[C@H]2[C@@H](c3ccccc31)[C@H](CO)N2C(=O)Nc1ccc(F)cc1 | -9.5 | -0.4 | 0.1
C[C@H]1CN([C@@H](C)CO)C(=O)c2cccc(NC(=O)C3CCCCC3)c2O[C@@H]1CN(C)C(=O)NC1CCCCC1 | -3.6 | -4.4 | 0.0
O=C(O)C[C@H]1C[C@@H]2c3cc(NC(=O)CC4CC4)ccc3O[C@@H]2[C@@H](CO)O1 | 0.2 | -4.6 | -0.2
O=C(NCCN1CCCC(O)C1)c1cc(COc2ccc(F)cc2Cl)on1 (stereo unspecified) | -1.4 | 24.3* | .
O=C(c1ccc2c(c1)OCO2)N1CCC(Cc2ccccc2)CC1 | 25.0* | -5.6 | .
Cc1noc(C)c1S(=O)(=O)N(C)C[C@@H]1OCCCC[C@@H](C)Oc2ccc(NS(=O)(=O)c3ccc(F)cc3)cc2C(=O)N([C@@H](C)CO)C[C@H]1C | -21.0 | . | .
C[C@@H]1CN([C@@H](C)CO)C(=O)c2cc(C3=CCCC3)cnc2O[C@H]1CN(C)Cc1cccnc1 | 1.4 | 6.8 | 0.2
CNC[C@H]1Oc2ccc(NC(=O)CCN3CCOCC3)cc2C(=O)N([C@H](C)CO)C[C@@H]1C | 27.4* | -1.9 | -0.2
O=C(NC[C@H]1CC[C@@H]2[C@@H](CN2Cc2cc(-c3ccccc3)on2)O1)c1ccc2c(c1)OCO2 | 0.8 | -3.1 | .
CCn1c(SCC(=O)N2CCCCCC2)nc2c([nH]c3ccccc32)c1=O | 63.3* | -8.7 | 0.3
CCOC(=O)C1(C)CCN1C(=O)c1cccc(Cl)c1 (stereo unspecified) | 6.0 | 32.1* | -0.1
